Laboratory results as given in ChEMBL document CHEMBL4393722, “Development of the "hidden" multifunctional agents for Alzheimer's disease” (Eur J Med Chem, 2019).
Calls of active or inactive are those of the source. The calls are words filed in the database; no cut-off is given here.

Key:
hERG (KCNH2) = hERG (KCNH2) (Homo sapiens, UniProt Q12809); assay: Inhibition of human ERG expressed in CHO cells at 0.1 uM incubated for 1 min at -80 mV holding potential by manual patch clamp assay relative to control; type: cell-based; settings: CHO cells expressing human ERG
Chain of hERG (KCNH2) (Q12809 whole entry): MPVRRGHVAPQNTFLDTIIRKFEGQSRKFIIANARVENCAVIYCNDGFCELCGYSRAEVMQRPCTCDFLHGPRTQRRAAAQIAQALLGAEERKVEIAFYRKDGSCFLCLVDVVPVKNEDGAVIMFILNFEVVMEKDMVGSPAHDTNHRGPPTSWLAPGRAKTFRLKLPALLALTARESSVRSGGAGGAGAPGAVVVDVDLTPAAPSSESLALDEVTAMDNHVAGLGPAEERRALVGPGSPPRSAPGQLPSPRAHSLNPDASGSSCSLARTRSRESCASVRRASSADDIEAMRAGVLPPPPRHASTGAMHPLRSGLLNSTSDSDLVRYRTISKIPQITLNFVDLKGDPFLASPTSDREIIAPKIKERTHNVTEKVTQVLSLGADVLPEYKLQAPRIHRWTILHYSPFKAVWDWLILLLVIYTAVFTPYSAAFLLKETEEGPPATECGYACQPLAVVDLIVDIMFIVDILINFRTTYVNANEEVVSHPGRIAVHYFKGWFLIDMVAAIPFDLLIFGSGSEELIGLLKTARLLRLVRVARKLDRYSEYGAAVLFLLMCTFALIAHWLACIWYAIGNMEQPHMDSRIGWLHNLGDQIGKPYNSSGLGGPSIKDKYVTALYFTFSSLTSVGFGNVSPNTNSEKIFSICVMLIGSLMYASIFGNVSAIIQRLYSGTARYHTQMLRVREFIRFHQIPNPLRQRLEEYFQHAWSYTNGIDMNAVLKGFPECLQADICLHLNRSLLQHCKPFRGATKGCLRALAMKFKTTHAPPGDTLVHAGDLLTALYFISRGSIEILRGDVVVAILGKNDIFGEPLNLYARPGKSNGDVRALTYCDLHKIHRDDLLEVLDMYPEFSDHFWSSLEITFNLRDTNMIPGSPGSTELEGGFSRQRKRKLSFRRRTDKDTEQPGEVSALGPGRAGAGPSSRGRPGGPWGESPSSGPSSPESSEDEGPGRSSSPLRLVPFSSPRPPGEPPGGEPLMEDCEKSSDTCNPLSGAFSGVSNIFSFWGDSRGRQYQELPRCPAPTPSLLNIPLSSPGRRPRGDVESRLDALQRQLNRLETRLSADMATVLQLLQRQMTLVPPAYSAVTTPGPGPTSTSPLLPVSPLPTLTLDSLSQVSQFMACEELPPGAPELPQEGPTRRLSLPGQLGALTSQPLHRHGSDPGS

Danio rerio [1] = species on record: Danio rerio; assay: Cognition enhancement in aluminium chloride-induced Alzheimer's disease zebra fish model assessed as Dyskinesia recovery rate at 50 uM treated from 3 dpf to 5 dpf relative to control; type: functional
How it was run: (§1)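 Zebrafish larvae were exposed to 150 µM AlCl₃ from 3 to 5 dpf, with the test drug co-administered over the same 3–5 dpf window. There were 30 fish per group. Dyskinesia recovery rate (DRR) and response efficiency (RE) were both calculated from the average swimming speed of drug-treated fish, with p values reported.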

Danio rerio [2] = species on record: Danio rerio; assay: Cognition enhancement in aluminium chloride-induced Alzheimer's disease zebra fish model assessed as Dyskinesia recovery rate at 250 uM treated from 3 dpf to 5 dpf relative to control; type: functional; how it was run: as §1
Danio rerio [3] = species on record: Danio rerio; assay: Cognition enhancement in aluminium chloride-induced Alzheimer's disease zebra fish model assessed as Response efficiency at 250 uM treated from 3 dpf to 5 dpf relative to control; type: functional; how it was run: as §1
Danio rerio [4] = species on record: Danio rerio; assay: Cognition enhancement in aluminium chloride-induced Alzheimer's disease zebra fish model assessed as Response efficiency at 10 uM treated from 3 dpf to 5 dpf relative to control; type: functional; how it was run: as §1
Mus musculus [5] = assay: Cognition enhancement in aluminium trichloride-induced amnesia mouse model assessed as error times at 2 mg/kg administered via gastric gavage for 30 days by SMG-2 programmable water maze test; type: functional, organism-based
Danio rerio [6] = species on record: Danio rerio; assay: Cognition enhancement in aluminium chloride-induced Alzheimer's disease zebra fish model assessed as Dyskinesia recovery rate at 10 uM treated from 3 dpf to 5 dpf relative to control; type: functional; how it was run: as §1
Danio rerio [7] = species on record: Danio rerio; assay: Cognition enhancement in aluminium chloride-induced Alzheimer's disease zebra fish model assessed as Response efficiency at 50 uM treated from 3 dpf to 5 dpf relative to control; type: functional; how it was run: as §1
Mus musculus [8] = assay: Cognition enhancement in aluminium trichloride-induced amnesia mouse model assessed as total swimming time at 2 mg/kg administered via gastric gavage for 30 days by SMG-2 programmable water maze test; type: functional, organism-based
[9] = biological target: Amyloid-beta precursor protein (Homo sapiens) (UniProt P05067); assay: Inhibition of HFIP-pretreated amyloid beta (1 to 42) (unknown origin) self-aggregation at 20 uM after 72 hrs by uranyl acetate staining based transmission electron microscopy
Chain of Amyloid-beta precursor protein (Homo sapiens) (P05067 whole entry): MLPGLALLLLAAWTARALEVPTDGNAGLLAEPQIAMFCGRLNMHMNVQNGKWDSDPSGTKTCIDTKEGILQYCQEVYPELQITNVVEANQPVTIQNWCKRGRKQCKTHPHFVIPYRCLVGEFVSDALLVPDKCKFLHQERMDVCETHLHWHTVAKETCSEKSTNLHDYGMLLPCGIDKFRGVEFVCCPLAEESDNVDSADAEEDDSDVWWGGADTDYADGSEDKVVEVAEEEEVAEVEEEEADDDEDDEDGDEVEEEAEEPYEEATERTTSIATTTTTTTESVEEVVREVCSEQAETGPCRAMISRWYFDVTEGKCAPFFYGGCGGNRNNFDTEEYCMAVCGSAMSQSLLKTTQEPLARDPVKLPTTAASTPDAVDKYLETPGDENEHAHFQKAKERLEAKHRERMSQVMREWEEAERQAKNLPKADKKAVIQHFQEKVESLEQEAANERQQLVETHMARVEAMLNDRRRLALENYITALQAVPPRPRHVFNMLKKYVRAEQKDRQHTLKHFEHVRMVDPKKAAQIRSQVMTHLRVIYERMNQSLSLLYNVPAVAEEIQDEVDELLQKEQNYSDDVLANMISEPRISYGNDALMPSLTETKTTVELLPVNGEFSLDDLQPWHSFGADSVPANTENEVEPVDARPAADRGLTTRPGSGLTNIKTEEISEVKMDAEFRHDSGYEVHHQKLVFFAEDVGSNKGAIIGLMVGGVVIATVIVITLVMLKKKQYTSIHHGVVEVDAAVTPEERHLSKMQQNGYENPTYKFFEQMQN
How it was run: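 Aβ1-42 was incubated alone or with compound for 72 h at 37 °C. Fibril formation was then examined by transmission electron microscopy, with curcumin as positive control.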

With `COc1cc(N)c(Cl)cc1C(=O)N[C@H]1CCN(CCCOc2ccc(F)cc2)C[C@H]1OC` [REL-CISAPRIDE] the inhibition at 1 min, 0.1 µM (hERG (KCNH2)) was 89%.
`CCN(C)C(=O)Oc1cccc([C@H](C)N(C)C)c1` [RIVASTIGMINE] showed an Activity (Danio rerio [1]) of 64%, an Activity (Danio rerio [2]) of 58.6% and an Activity (Danio rerio [3]) of 175.1%. The Activity (Danio rerio [4]) was 126.3%, the Activity (Mus musculus [5]) was “inactive” and the Activity (Danio rerio [6]) was 53.4%. The Activity (Danio rerio [7]) was 86.6% and the Activity (Mus musculus [8]) was “inactive”.
For `COc1cc(/C=C/C(=O)CC(=O)/C=C/c2ccc(O)c(OC)c2)ccc1O`, the inhibition [9] was “Active”.
